Measured values as given in ChEMBL document CHEMBL3808334, “Synthesis and in vitro evaluation of novel triazine analogues as anticancer agents and their interaction studies with bovine serum albumin” (Eur J Med Chem, 2016).

Columns and labels:
Assay type in all cases: functional
[1] = Growth inhibition of human PC3 cells incubated for 48 hrs by sulforhodamine B assay; settings: PC-3, 48 h
In short: (§1)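 Cells were plated at 5,000–40,000 per well according to doubling time and preincubated 24 h at 37 °C in 5% CO2; time-zero plates were then TCA-fixed. Five concentrations (10-fold or ½-log dilutions, DMSO stock) were incubated 48 h. Cells were TCA-fixed, stained with 0.4% SRB and read at 515 nm. GI50 was taken where [(Ti−Tz)/(C−Tz)]×100 = 50.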

[2] = Growth inhibition of human SKOV3 cells assessed as cell growth at 10^-4 M incubated for 48 hrs by sulforhodamine B assay; settings: SK-OV-3, 48 h, read-out: Activity
MDA-MB-231 = assay: Growth inhibition of human MDA-MB-231 cells incubated for 48 hrs by sulforhodamine B assay; settings: MDA-MB-231, 48 h; in short: as §1
[3] = Growth inhibition of human TK10 cells assessed as cell growth at 10 uM incubated for 48 hrs by sulforhodamine B assay; settings: TK-10, 48 h, read-out: Activity
NCI/ADR-RES = assay: Growth inhibition of human NCI/ADR-RES cells assessed as cell growth at 10^-7 M incubated for 48 hrs by sulforhodamine B assay; settings: read-out: Activity
U-251 = assay: Growth inhibition of human U251 cells assessed as cell growth at 10^-4 M incubated for 48 hrs by sulforhodamine B assay; settings: U-251, 48 h, read-out: Activity
SN12C [4] = assay: Growth inhibition of human SN12C cells assessed as cell growth at 10^-6 M incubated for 48 hrs by sulforhodamine B assay; settings: read-out: Activity
[5] = Growth inhibition of human ovarian cancer cells incubated for 48 hrs by sulforhodamine B assay; settings: Cancer cell lines
[6] = Growth inhibition of human OVCAR8 cells assessed as cell growth at 10^-6 M incubated for 48 hrs by sulforhodamine B assay; settings: OVCAR-8, 48 h, read-out: Activity
NCI-H226 = assay: Growth inhibition of human NCI-H226 cells assessed as cell growth at 10 uM incubated for 48 hrs by sulforhodamine B assay; settings: NCI-H226, 48 h, read-out: Activity
[7] = Growth inhibition of human SKOV3 cells assessed as cell growth at 10^-8 M incubated for 48 hrs by sulforhodamine B assay; settings: SK-OV-3, 48 h, read-out: Activity
[8] = Growth inhibition of human Caki1 cells assessed as cell growth at 10^-8 M incubated for 48 hrs by sulforhodamine B assay; settings: CAKI-1, 48 h, read-out: Activity
In short: (§2)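 Cells seeded at 5,000–40,000/well according to doubling time and preincubated 24 h at 37 °C, 5% CO2. Time-zero plates were TCA-fixed. DMSO concentrate was diluted in medium with 50 µg/ml gentamicin to give five concentrations (10-fold or ½ log steps), then exposed 48 h. Cells were TCA-fixed, stained with 0.4% SRB and read at 515 nm. Percent growth was taken against time-zero and control; GI50, TGI and LC50 derived.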

NCI-H460 = assay: Growth inhibition of human NCI-H460 cells assessed as cell growth at 10^-6 M incubated for 48 hrs by sulforhodamine B assay; settings: NCI-H460, 48 h, read-out: Activity
T47D = assay: Growth inhibition of human T47D cells incubated for 48 hrs by sulforhodamine B assay; in short: as §1
Malme-3M = assay: Growth inhibition of human MALME-3M cells assessed as cell growth at 10^-7 M incubated for 48 hrs by sulforhodamine B assay; settings: read-out: Activity
[9] = Growth inhibition of human RPMI8226 cells assessed as cell growth at 10^-4 M incubated for 48 hrs by sulforhodamine B assay; settings: RPMI-8226, 48 h, read-out: Activity
[10] = Growth inhibition of human LOXIMVI cells assessed as cell growth at 10^-4 M incubated for 48 hrs by sulforhodamine B assay; settings: LOX IMVI, read-out: Activity
[11] = Growth inhibition of human RXF393 cells incubated for 48 hrs by sulforhodamine B assay; settings: RXF 393, 48 h; in short: as §1
[12] = Growth inhibition of human OVCAR3 cells assessed as cell growth at 10^-5 M incubated for 48 hrs by sulforhodamine B assay; settings: OVCAR-3, 48 h, read-out: Activity
MDA-MB-468 [13] = assay: Growth inhibition of human MDA-MB-468 cells incubated for 48 hrs by sulforhodamine B assay; settings: MDA-MB-468, 48 h; in short: as §1
A549 = assay: Growth inhibition of human A549/ATCC cells assessed as cell growth at 10^-6 M incubated for 48 hrs by sulforhodamine B assay; settings: A549, 48 h, read-out: Activity
In short: (§3)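 Five-dose assay: five concentrations from 10-fold or ½-log serial dilutions. Cells are plated at 5,000–40,000 per well according to doubling time, grown 24 h, then exposed 48 h at 37 °C, 5% CO₂. Fixed with cold 50% TCA (final addition) for 60 min at 4 °C and stained with 0.4% SRB in 1% acetic acid. Bound dye is solubilized in 10 mM Tris base and read at 515 nm. GI₅₀ is where [(Ti−Tz)/(C−Tz)]×100 = 50, with a time-zero plate as Tz.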

[14] = Growth inhibition of human COLO205 cells assessed as cell growth at 10^-6 M incubated for 48 hrs by sulforhodamine B assay; settings: COLO 205, 48 h, read-out: Activity; in short: as §2
[15] = Growth inhibition of human UO31 cells assessed as cell growth at 10 uM incubated for 48 hrs by sulforhodamine B assay; settings: UO-31, 48 h, read-out: Activity
ACHN = assay: Growth inhibition of human ACHN cells assessed as cell growth at 10^-4 M incubated for 48 hrs by sulforhodamine B assay; settings: read-out: Activity; in short: as §3
MDA-MB-468 [16] = assay: Growth inhibition of human MDA-MB-468 cells assessed as cell growth at 10^-6 M incubated for 48 hrs by sulforhodamine B assay; settings: MDA-MB-468, 48 h, read-out: Activity
SN12C [17] = assay: Growth inhibition of human SN12C cells assessed as cell growth at 10^-4 M incubated for 48 hrs by sulforhodamine B assay; settings: read-out: Activity
[18] = Growth inhibition of human UO31 cells assessed as cell growth at 10^-4 M incubated for 48 hrs by sulforhodamine B assay; settings: UO-31, 48 h, read-out: Activity
[19] = read-out: LC50 (the source's name)
[20] = read-out: pLC50 (the source's name) (converted)

`Fc1ccc(-c2nc(Nc3ccc(-c4nc5ccccc5[nH]4)cc3)nc(N3CCOCC3)n2)cc1` showed a GI50 ([1]; read-out: GI50) of 2.39 µM, a CC50 [1, 19] of over 100 µM and a TGI ([1]; read-out: TGI) of 6.66 µM. For the same molecule, the GI50 ([1]; read-out: pGI50 (converted)) was 2.4 µM, the CC50 [1, 20] was over 100 µM and the TGI ([1]; read-out: pTGI (converted)) was 6.61 µM. The growth at 100 µM [2] was -49%, the GI50 (MDA-MB-231; read-out: GI50) was 1.63 µM and the CC50 (MDA-MB-231; [19]) was over 100 µM. It also gave a TGI (MDA-MB-231; read-out: TGI) of 4.76 µM, a GI50 (MDA-MB-231; read-out: pGI50 (converted)) of 1.62 µM and a CC50 (MDA-MB-231; [20]) of over 100 µM. It also gave a TGI (MDA-MB-231; read-out: pTGI (converted)) of 4.79 µM, a growth at 10 µM [3] of 43.9% and a growth at 0.1 µM (NCI/ADR-RES) of 95%. It also gave a growth at 100 µM (U-251) of -33%, a growth at 1 µM (SN12C [4]) of 89% and a GI50 [5] of 2.74 µM. For the same molecule, the TGI [5] was 11.5 µM, the CC50 [5, 19] was over 100 µM and the growth at 1 µM [6] was 101%. For the same molecule, the growth at 10 µM (NCI-H226) was 17.1%, the growth at 0.01 µM [7] was 99% and the growth at 0.01 µM [8] was 94%. The growth at 1 µM (NCI-H460) was 97%, the GI50 (T47D; read-out: GI50) was 1.88 µM and the TGI (T47D; read-out: TGI) was 4.32 µM. For the same molecule, the GI50 (T47D; read-out: pGI50 (converted)) was 1.86 µM, the TGI (T47D; read-out: pTGI (converted)) was 4.37 µM and the growth at 0.1 µM (Malme-3M) was 95%. It also gave a growth at 100 µM [9] of -14%, a growth at 100 µM [10] of -49% and a GI50 ([11]; read-out: GI50) of 0.459 µM. It also gave a CC50 [11, 19] of over 100 µM, a TGI ([11]; read-out: TGI) of 2.51 µM and a GI50 ([11]; read-out: pGI50 (converted)) of 0.457 µM. The CC50 [11, 20] was over 100 µM, the TGI ([11]; read-out: pTGI (converted)) was 2.51 µM and the growth at 10 µM [12] was -61%. It also gave a GI50 (MDA-MB-468 [13]; read-out: GI50) of 2.92 µM, a CC50 (MDA-MB-468 [13]; [19]) of over 100 µM and a TGI (MDA-MB-468 [13]; read-out: TGI) of 7.65 µM. It also gave a GI50 (MDA-MB-468 [13]; read-out: pGI50 (converted)) of 2.95 µM, a CC50 (MDA-MB-468 [13]; [20]) of over 100 µM and a TGI (MDA-MB-468 [13]; read-out: pTGI (converted)) of 7.59 µM. It also gave a growth at 1 µM (A549) of 99%, a growth at 1 µM [14] of 92% and a growth at 10 µM [15] of -43.5%. The growth at 100 µM (ACHN) was 3%, the growth at 1 µM (MDA-MB-468 [16]) was 106% and the growth at 100 µM (SN12C [17]) was -21%. It also gave a growth at 100 µM [18] of -16%.
